The record followed here is ChEMBL document CHEMBL1138291, “Structure-activity studies of novel cyanoguanidine ATP-sensitive potassium channel openers for the treatment of overactive bladder” (J Med Chem, 2007).

A short description of data set [1]: Half life in dog at 100 nmol/kg, iv. The data set is classed as ADME, organism-based, Canis lupus familiaris. Particulars: in vivo.
A short description of data set [2]: Oral bioavailability in dog at 100 nmol/kg, po. The data set is classed as ADME, organism-based, Canis lupus familiaris. As to conditions: in vivo.
Data set [3] in a line: Tmax in dog at 100 nmol/kg, po. The data set is classed as ADME, organism-based, Canis lupus familiaris. As to conditions: in vivo.
Data set [4] can be described thus: Plasma clearance in dog at 100 nmol/kg, iv. The data set is classed as ADME, organism-based, Canis lupus familiaris.
The nature of data set [5]: Half life in dog at 100 nmol/kg, po. The data set is classed as ADME, organism-based, Canis lupus familiaris. As to conditions: in vivo.
Data set [6] can be described thus: Activity at Kir6.2 channel in Landrace pig bladder detrusor assessed as relaxation of electrically stimulated contraction. Also on record: species or system Sus scrofa.
Data set [7] is described as follows: Oral bioavailability in dog at 10 nmol/kg, po. In kind it is ADME, organism-based, Canis lupus familiaris. As to conditions: in vivo.
A short description of data set [8]: Tmax in dog at 10 nmol/kg, po. The data set is classed as ADME, organism-based, Canis lupus familiaris. Particulars: in vivo.
The nature of data set [9]: Plasma clearance in dog at 10 nmol/kg, iv. In kind it is ADME, organism-based, Canis lupus familiaris.
A short description of data set [10]: Half life in dog at 10 nmol/kg, po. Particulars: in vivo. The data set is classed as ADME, organism-based, Canis lupus familiaris.
A short description of data set [11]: Half life in dog at 10 nmol/kg, iv. Particulars: in vivo. In kind it is ADME, organism-based, Canis lupus familiaris.
In data set [12] the test system is Sus scrofa. Briefly: Reduction of unstable spontaneous bladder contractions in Landrace/Yorkshire pig bladder instability model at 0.3 mg/kg, iv. In kind it is functional. Also on record: scale not given: the % may be the effect or the level left.
For data set [13], the system named is Sus scrofa. Description: Reduction of blood pressure in pig at 1 mg/kg, iv. The data set is classed as functional. Also on record: scale not given: the % may be the effect or the level left. The gist of the method:
(§1)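 Conscious obstructed, telemetered pigs held in restraint cage with 20 gauge venous catheters in both ears for dosing and blood sampling; mean arterial pressure recorded, averaged over post-dose period as percent change from baseline.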

Data set [14] has as its system Portal vein. Description: Effect on rat portal vein. The data set is classed as functional, tissue-based.
The species named for data set [15] is Sus scrofa. Description: Inhibition of unstable spontaneous bladder contractions in Landrace/Yorkshire pig bladder instability model. The data set is classed as functional, organism-based.
The subject of data set [16] is Sus scrofa. Description: Reduction of blood pressure in pig at 0.3 mg/kg, iv. On the set-up: scale not given: the % may be the effect or the level left. In kind it is functional. The gist of the method:
as §1

The subject of data set [17] is Sus scrofa. Briefly: Reduction of unstable spontaneous bladder contractions in Landrace/Yorkshire pig bladder instability model at 1 mg/kg, iv. On the set-up: scale not given: the % may be the effect or the level left. In kind it is functional.

Regarding `CC(Cl)(Cl)C(NC(=O)c1ccc(Cl)cc1)NC(=NC#N)Nc1ccc(Cl)nc1` (stereo unspecified), the results for the half-life in data set [1] and in data set [5] were 594 min and 900 min, respectively. The bioavailability in data set [2] was found to be 100%. Further, the time of peak concentration (Tmax) in data set [3] was 24 min. The same compound showed a clearance in [4] of 2.17 mL/min/kg.

As for `Cc1cccc(C(=O)NC(N/C(=N/C#N)Nc2ccc(C(F)(F)F)nc2)C(C)(Cl)Cl)c1` (stereo unspecified), the “Log EC50” value in data set [6] is given as -5.94.

In the case of `Cc1ccc(C(=O)NC(N/C(=N/C#N)Nc2ccc(C(F)(F)F)nc2)C(C)(Cl)Cl)cc1` (stereo unspecified), the “Log EC50” value in data set [6] is on record as -5.15.

Turning to `CC(Cl)(Cl)C(NC(=O)c1ccc(Cl)cc1)N/C(=N/C#N)Nc1cccnc1Cl` (stereo unspecified), the “Log EC50” value in [6] was -6.16.

Take `CC(Cl)(Cl)C(NC(=O)c1cccc(Cl)c1)N/C(=N/C#N)Nc1ccc(Cl)nc1` (stereo unspecified): the “Log EC50” value in data set [6] was -5.35.

Take `CC(Cl)(Cl)C(NC(=O)c1cc(Cl)cc(Cl)c1)N/C(=N/C#N)Nc1ccc(Cl)nc1` (stereo unspecified): the “Log EC50” value in [6] was -5.44.

`CC(O)(C(=O)Nc1ccc(C(=O)c2ccccc2)cc1)C(F)(F)F` (single isomer, unassigned) [ZD-6169] came in with a bioavailability in data set [7] of 43%. In addition, the Tmax in data set [8] was determined as 24 min. For the same compound, the clearance in data set [9] was 11.2 mL/min/kg. Further, the results for the half-life in data set [10] and in data set [11] were 96 min and 114 min, respectively.

Turning to `CC(Cl)(Cl)C(NC(=O)c1ccc(Cl)cc1)N/C(=N/C#N)Nc1cncc(Br)c1` (stereo unspecified), in data set [6], the “Log EC50” value is recorded as -6.23.

As to `CC(Cl)(Cl)C(NC(=O)c1ccc(F)cc1)N/C(=N/C#N)Nc1ccc(C(F)(F)F)nc1` (stereo unspecified), the “Log EC50” value in [6] is -6.02.

For `CC(Cl)(Cl)C(NC(=O)c1ccc(Cl)cc1)N/C(=N/C#N)Nc1ccccc1F` (stereo unspecified), the “Log EC50” value in data set [6] is -5.98.

Regarding `CC(Cl)(Cl)[C@@H](NC(=O)c1ccc(Cl)cc1)N/C(=N/C#N)Nc1cccnc1`, the “Log EC50” value in data set [6] is -5.26.

As to `CC(Cl)(Cl)C(NC(=O)c1cccc(F)c1)N/C(=N/C#N)Nc1ccc(Cl)nc1` (stereo unspecified), the “Log EC50” value in data set [6] was -5.68.

`Cc1cccc(C(=O)NC(N/C(=N/C#N)Nc2ccc(Cl)nc2)C(C)(Cl)Cl)c1` (stereo unspecified): the “Log EC50” value in [6] is -5.42.

On to `CC(Cl)(Cl)C(NC(=O)c1cccc(F)c1)N/C(=N/C#N)Nc1ccc(C(F)(F)F)nc1` (stereo unspecified), for which, in data set [6], the “Log EC50” value is on record as -5.71.

On to `CC(Cl)(Cl)C(NC(=O)c1ccc(Cl)cc1)N/C(=N/C#N)Nc1ccc(F)nc1` (stereo unspecified), for which, in data set [6], the “Log EC50” value is on record as -5.87.

For the compound `CC(Cl)(Cl)C(NC(=O)c1ccc(Cl)cc1)N/C(=N/C#N)Nc1ccc(Cl)nc1` (stereo unspecified), the Activity was 19.7% in [12]; 36% in data set [13]; “Dose-dependent effect” in data set [15]; 1.4% in [16]; 90.7% in data set [17]. The same compound gave an EC50 in [14] of 813 nM.

As for `CC(Cl)(Cl)C(NC(=O)c1cc(F)cc(F)c1)N/C(=N/C#N)Nc1ccc(C(F)(F)F)nc1` (stereo unspecified), the half-life is 330 min in [1] and 414 min in [5]. The compound also returned a bioavailability in [2] of 100%. For the same compound, in data set [6], the “Log EC50” value is given as -5.54. For the same compound, in [3], the Tmax is 42 min. The same compound had a clearance in data set [4] of 1 mL/min/kg.

For `CC(Cl)(Cl)C(NC(=O)c1ccc(Cl)cc1)N/C(=N/C#N)Nc1ccc(C(F)(F)F)nc1` (stereo unspecified), the “Log EC50” value in data set [6] was -5.78.

For the compound `CC(Cl)(Cl)C(NC(=O)c1ccc(C(F)(F)F)cc1)N/C(=N/C#N)Nc1ccc(C(F)(F)F)nc1` (stereo unspecified), the “Log EC50” value in [6] is -5.65.

Regarding `CC(Cl)(Cl)C(NC(=O)c1cccc(Cl)c1)N/C(=N/C#N)Nc1ccc(C(F)(F)F)nc1` (stereo unspecified), the “Log EC50” value in [6] was -5.28.

As to `COc1ncccc1N/C(=N\C#N)NC(NC(=O)c1ccc(Cl)cc1)C(C)(Cl)Cl` (stereo unspecified), in data set [6], the “Log EC50” value is on record as -6.6.

Take `CC(Cl)(Cl)C(NC(=O)c1cccs1)N/C(=N/C#N)Nc1ccc(C(F)(F)F)nc1` (stereo unspecified): the “Log EC50” value in data set [6] is -5.44.

`CC(Cl)(Cl)C(NC(=O)c1cc(Cl)cc(Cl)c1)N/C(=N/C#N)Nc1ccc(C(F)(F)F)nc1` (stereo unspecified): the “Log EC50” value in [6] is -5.7.
